Key:
K562 = test: Antiproliferative activity against human K562 cells assessed as growth inhibition after 48 hrs by SRB assay; type: functional; settings: K562, 48 h
Method in brief: (§1)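 Cells exposed 48 h at 37 °C, 5% CO2 to 0.25, 2.5, 25 and 250 µg/mL in DMSO/RPMI (final DMSO 0.1%); doxorubicin standard at 0.025–25 µg/mL. Plates fixed with 50% TCA before (T0) and after treatment; protein content read by sulforhodamine B at 540 nm. GI50 (µM) from nonlinear regression of concentration–response curves; triplicate.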

[1] = Antiproliferative activity against human HaCaT cells assessed as growth inhibition after 48 hrs by SRB assay; type: cell-based; method in brief: as §1
786-0 [2] = test: Cytotoxicity against human 786-0 cells assessed as compound concentration required to inhibit total growth after 24 hrs by SRB assay; type: functional; settings: 786-0, 24 h
Method in brief: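 786-0 cells treated 24 h with 25, 50, 100 and 200 µM; growth measured by sulforhodamine B staining. Concentration giving total growth inhibition (TGI) calculated from the concentration–response data.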

786-0 [3] = test: Cytotoxicity against human 786-0 cells assessed as compound concentration required to cause 50% cell death after 24 hrs by SRB assay; type: functional; settings: 786-0, 24 h, read-out: LC50 (the source's name)
Method in brief: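 786-0 cells exposed 24 h to 25, 50, 100 and 200 µM; growth measured by sulforhodamine B staining of TCA-fixed cells (540 nm) with time-zero plate; LC50 (50% cell death) and TGI derived by non-linear regression.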

786-0 [4] = test: Induction of cell death in human 786-0 cells assessed as phosphatidylserine externalization at 50 uM after 24 hrs by annexin V/7-amino-actinomycin D double staining based flow cytometric analysis (reference value: 3.8 +/- 0.5%); type: functional
786-0 [5] = test: Induction of cell death in human 786-0 cells assessed as phosphatidylserine externalization at 50 uM after 18 hrs by annexin V/7-amino-actinomycin D double staining based flow cytometric analysis (reference value: 7.2 +/- 1.4%); type: functional
786-0 [6] = test: Cell cycle arrest in human 786-0 cells assessed as accumulation at Sub G1 phase at 25 uM after 24 hrs by propidium iodide based flow cytometric analysis (reference value: 3.0 +/- 0.7%); type: functional
786-0 [7] = test: Cell cycle arrest in human 786-0 cells assessed as reduction in G1 phase at 25 uM after 24 hrs by propidium iodide based flow cytometric analysis (reference value: 46.7 +/- 0.8%); type: functional; parameters: scale not given: the % may be the effect or the level left
786-0 [8] = test: Cell cycle arrest in human 786-0 cells assessed as accumulation at S phase at 25 uM after 24 hrs by propidium iodide based flow cytometric analysis (reference value: 14.6 +/- 1.3%); type: functional
[9] = Acute toxicity in Balb/C mouse assessed as survival rate at 200 mg/kg, po; type: organism-based; settings: in vivo
Method in brief: (§2)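 Fixed dose procedure following OECD guideline; Balb/C mice (20-35 g) fasted 16 h, groups of 5 given single oral doses stepwise at 600, 400 and 200 mgKg-1; survival and clinical signs of pain, suffering and impending death recorded per OECD guidance.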

[10] = Acute toxicity in Balb/C mouse assessed as survival rate at 400 mg/kg, po; type: organism-based; settings: in vivo; method in brief: as §2
Mus musculus = test: Acute toxicity in Balb/C mouse assessed as pain, suffering and impending death at 200 to 400 mg/kg, po; type: organism-based; settings: in vivo; method in brief: as §2
[11] = Antitumor activity against mouse EAT implanted in Balb/C mouse assessed as change in paw volume at 30 mg/kg, po administered on day 3 post tumor inoculation measured on day 3 by plethysmometer analysis (reference value: 40.2 +/- 7.0%); type: functional
[12] = Antitumor activity against mouse EAT implanted in Balb/C mouse assessed as change in paw volume at 300 mg/kg, po administered on day 3 post tumor inoculation measured on day 3 by plethysmometer analysis (reference value: 40.2 +/- 7.0%); type: functional
[13] = Antitumor activity against mouse EAT implanted in Balb/C mouse assessed as change in paw volume at 30 mg/kg, po administered on day 3 post tumor inoculation measured on day 6 by plethysmometer analysis (reference value: 86.1 +/- 5.7%); type: functional
[14] = Antitumor activity against mouse EAT implanted in Balb/C mouse assessed as change in paw volume at 100 mg/kg, po administered on day 3 post tumor inoculation measured on day 6 by plethysmometer analysis (reference value: 86.1 +/- 5.7%); type: functional
[15] = Antitumor activity against mouse EAT implanted in Balb/C mouse assessed as change in paw volume at 300 mg/kg, po administered on day 3 post tumor inoculation measured on day 6 by plethysmometer analysis (reference value: 86.1 +/- 5.7%); type: functional
[16] = Antitumor activity against mouse EAT implanted in Balb/C mouse assessed as change in paw volume at 100 mg/kg, po administered on day 3 post tumor inoculation measured on day 9 by plethysmometer analysis (reference value: 95.5 +/- 5.2%); type: functional
[17] = Antitumor activity against mouse EAT implanted in Balb/C mouse assessed as change in paw volume at 300 mg/kg, po administered on day 3 post tumor inoculation measured on day 9 by plethysmometer analysis (reference value: 95.5 +/- 5.2%); type: functional
[18] = Antitumor activity against mouse EAT implanted in Balb/C mouse assessed as change in paw volume at 30 mg/kg, po administered on day 3 post tumor inoculation measured on day 12 by plethysmometer analysis (reference value: 125.5 +/- 7.5%); type: functional
[19] = Antitumor activity against mouse EAT implanted in Balb/C mouse assessed as change in paw volume at 100 mg/kg, po administered on day 3 post tumor inoculation measured on day 12 by plethysmometer analysis (reference value: 125.5 +/- 7.5%); type: functional
[20] = Antitumor activity against mouse EAT implanted in Balb/C mouse assessed as change in paw volume at 300 mg/kg, po administered on day 3 post tumor inoculation measured on day 12 by plethysmometer analysis (reference value: 125.5 +/- 7.5%); type: functional
U-251 = test: Antiproliferative activity against human U251 cells assessed as growth inhibition after 48 hrs by SRB assay; type: functional; settings: U-251, 48 h; method in brief: as §1
[21] = Antiproliferative activity against human UACC62 cells assessed as growth inhibition after 48 hrs by SRB assay; type: functional; settings: UACC-62, 48 h; method in brief: as §1
MCF7 = test: Antiproliferative activity against human MCF7 cells assessed as growth inhibition after 48 hrs by SRB assay; type: functional; settings: MCF7, 48 h; method in brief: as §1
[22] = Antiproliferative activity against human NCI-ADR-RES cells assessed as growth inhibition after 48 hrs by SRB assay; type: functional; method in brief: as §1
NCI-H460 = test: Antiproliferative activity against human NCI-H460 cells assessed as growth inhibition after 48 hrs by SRB assay; type: functional; settings: NCI-H460, 48 h; method in brief: as §1
[23] = Antiproliferative activity against human PC3 cells assessed as growth inhibition after 48 hrs by SRB assay; type: functional; settings: PC-3, 48 h; method in brief: as §1
HT-29 = test: Antiproliferative activity against human HT-29 cells assessed as growth inhibition after 48 hrs by SRB assay; type: functional; settings: HT-29, 48 h; method in brief: as §1

`S=C(N/N=C/c1cccs1)Nc1ccc(Br)cc1` showed a GI50 (K562) of over 100 µM, a GI50 at 48 h [1] of 0.8 µM and a TGI (786-0 [2]) of 28 µM. The CC50 (786-0 [3]) was 91.8 µM, the Activity (786-0 [4]) was 21.9% and the Activity (786-0 [5]) was 15.5%. For the same compound, the Activity (786-0 [6]) was 5.4%, the Activity (786-0 [7]) was 44.9% and the Activity (786-0 [8]) was 13.9%. For the same compound, the survival [9] was 100%, the survival [10] was 100% and the Activity (Mus musculus) was “Non-toxic”. The Activity [11] was 26.8%, the Activity [12] was 39.4% and the Activity [13] was 60.6%. For the same compound, the Activity [14] was 78.1%, the Activity [15] was 75.1% and the Activity [16] was 73.7%. For the same compound, the Activity [17] was 72.8%, the Activity [18] was 36.3% and the Activity [19] was 75.8%. For the same compound, the Activity [20] was 64%, the GI50 (U-251) was 4.2 µM and the GI50 [21] was 71.1 µM. For the same compound, the GI50 (MCF7) was under 0.74 µM, the GI50 [22] was 1.7 µM and the GI50 (NCI-H460) was 4.7 µM. It also gave a GI50 [23] of 79.4 µM and a GI50 (HT-29) of 17.7 µM.

Source: ChEMBL document CHEMBL3734720, “Synthesis of thiophene-thiosemicarbazone derivatives and evaluation of their in vitro and in vivo antitumor activities” (Eur J Med Chem, 2015)
